According to ChEMBL document CHEMBL1139254, “Synthesis and in vitro activities of a new antiviral duplex drug linking Zidovudine (AZT) and Foscarnet (PFA) via an octadecylglycerol residue” (Bioorg Med Chem, 2009):

Columns and labels:
[1] = Therapeutic index, IC50 for human CEM-SS cells to EC50 for HIV1; type: cell-based; details: read-out: Ratio IC50/EC50
In short: (§1)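 Run at the National Cancer Institute (USA). The assay rests on HIV killing T4 lymphocytes. EC50 is the concentration protecting against virus cytopathic effect, and IC50 is 50% inhibition of cell growth. The therapeutic index is TI50 = IC50/EC50.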

Human alphaherpesvirus 1 [2] = assay: Antiviral activity against acyclovir-resistant HSV1 L182 isolate replication in african green monkey Vero cells by plaque reduction assay; type: functional, organism-based; details: Human alphaherpesvirus 1, Vero
In short: (§2)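 HSV-1 was grown and assayed by plaque reduction in Vero cell monolayers in MEM with 10% FCS. Drug was diluted in MEM–10% FCS from a 100 mM PBS stock, and IC50 was read from the plaque counts. KOS-M was derived from KOS by 3 weeks of passage in 13 μM ACV.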

Human betaherpesvirus 5 [3] = assay: Antiviral activity against ganciclovir-sensitive HCMV1 isolate replication in HFF cells by plaque reduction assay; type: functional, organism-based; details: Human betaherpesvirus 5, HFF
In short: (§3)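 Plaque reduction run as a modified, simplified micro-culture, cell-associated immediate-early assay on human foreskin fibroblast monolayers (passage 15–30) in MEM with 10% FCS. Drug was diluted in MEM–10% FCS from a 100 mM PBS stock. IC50 came from Probit analysis. Strain HCMV-3res carries the UL97 C603W mutation. U405 is a clinical isolate from a pediatric stem cell transplant recipient.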

Human alphaherpesvirus 1 [4] = assay: Antiviral activity against acyclovir-sensitive HSV1 KOS isolate replication in african green monkey Vero cells by plaque reduction assay; type: functional, organism-based; details: Human alphaherpesvirus 1, Vero; in short: as §2
Human alphaherpesvirus 1 [5] = assay: Antiviral activity against acyclovir-resistant HSV1 K143 isolate replication in african green monkey Vero cells by plaque reduction assay; type: functional, organism-based; details: Human alphaherpesvirus 1, Vero; in short: as §2
Human alphaherpesvirus 1 [6] = assay: Antiviral activity against acyclovir-sensitive HSV1 K161 isolate replication in african green monkey Vero cells by plaque reduction assay; type: functional, organism-based; details: Human alphaherpesvirus 1, Vero; in short: as §2
[7] = test system: Human immunodeficiency virus 1; assay: Antiviral activity against HIV1 infected in human CEM-SS cells assessed as inhibition of virus-induced cytopathic effect by plaque reduction assay; type: functional, organism-based; details: Human immunodeficiency virus 1, CEM-SS; in short: as §1
Human alphaherpesvirus 1 [8] = assay: Antiviral activity against acyclovir-sensitive HSV1 L177 isolate replication in african green monkey Vero cells by plaque reduction assay; type: functional, organism-based; details: Human alphaherpesvirus 1, Vero; in short: as §2
Human betaherpesvirus 5 [9] = assay: Antiviral activity against ganciclovir-resistant HCMV3 isolate replication in HFF cells by plaque reduction assay; type: functional, organism-based; details: Human betaherpesvirus 5, HFF; in short: as §3
CEM-SS = assay: Growth inhibition of human CEM-SS cells; type: cell-based; in short: as §1
Human betaherpesvirus 5 [10] = assay: Antiviral activity against ganciclovir-resistant HCMV U405 isolate replication in HFF cells by plaque reduction assay; type: functional, organism-based; details: Human betaherpesvirus 5, HFF; in short: as §3
Human alphaherpesvirus 1 [11] = assay: Antiviral activity against acyclovir-resistant HSV1 KOS-M isolate replication in african green monkey Vero cells by plaque reduction assay; type: functional, organism-based; details: Human alphaherpesvirus 1, Vero; in short: as §2

SMILES	selectivity ratio [1]	IC50 (Human alphaherpesvirus 1 [2])	IC50 (Human betaherpesvirus 5 [3])	IC50 (Human alphaherpesvirus 1 [4])	IC50 (Human alphaherpesvirus 1 [5])	IC50 (Human alphaherpesvirus 1 [6])	EC50 [7]	IC50 (Human alphaherpesvirus 1 [8])	IC50 (Human betaherpesvirus 5 [9])	IC50 (CEM-SS)	IC50 (Human betaherpesvirus 5 [10])	IC50 (Human alphaherpesvirus 1 [11])
CCCCCCCCCCCCCCCCCCOC[C@H](COP(=O)(O)C(=O)O)OP(=O)(O)OC[C@H]1O[C@@H](n2cc(C)c(=O)[nH]c2=O)C[C@@H]1N=[N+]=[N-]	454	1.87 µM	2.78 µM	4.02 µM	4.59 µM	2.27 µM	0.17 µM	1.92 µM	1.18 µM	92.7 µM	4.29 µM	3.39 µM
Nc1nc2c(ncn2COCCO)c(=O)[nH]1 [ACYCLOVIR]		9.51 µM		3.04 µM	75.1 µM	0.58 µM		0.32 µM				31.2 µM
O=C(O)P(=O)(O)O [FOSCARNET]		46 µM		125 µM				64 µM	67.5 µM		400 µM	112 µM
Nc1nc2c(ncn2COC(CO)CO)c(=O)[nH]1 [GANCICLOVIR]			3.22 µM						16.4 µM			
